Legend:
[1] = tested on: Human immunodeficiency virus 1; assay: Antiviral activity against Human immunodeficiency virus 1 NL4-3 infected in human TZM-bl cells assessed as inhibition of viral replication after 48 hrs by luciferase reporter gene assay; format: functional, organism-based; settings: Human immunodeficiency virus 1, NL4-3, TZM-bl
Outline: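 Single-round infection of TZM-bl cells with HIV-1 NL4-3 at 200 TCID50, mixed with test samples at eight four-fold serial dilutions in growth medium. After 48 h, medium is removed and luciferase reagent added. Luminescence is then read. EC50 is the concentration giving 50% reduction in RLU versus virus control wells, after background RLU subtraction.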

[2] = Cytotoxicity against human TZM-bl cells assessed as inhibition of cell growth; format: cell-based
Outline: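 Uninfected TZM-bl cells exposed to test samples. CC50 is the concentration inhibiting cell growth by 50%.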

[3] = Therapeutic index, ratio of CC50 for human TZM-bl cells to EC50 for HIV1 NL4-3; format: cell-based; settings: read-out: Ratio CC50/EC50
Outline: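 TI calculated as CC50 (uninfected TZM-bl growth inhibition) divided by EC50 (NL4-3 replication inhibition in TZM-bl luciferase reporter assay).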

SMILES | EC50 [1] [nM] | CC50 [2] [nM] | selectivity ratio [3]
CCc1cc(=O)c2ccc3c(c2o1)[C@H](OC(=O)C12CCC(C)(C(=O)O1)C2(C)C)[C@H](OC(=O)C12CCC(C)(C(=O)O1)C2(C)C)[C@@H](C)S3 (stereo partly drawn) | 184 | 3830 | 20.8
CCc1cc(=O)c2ccc3c(c2o1)[C@@H](OC(=O)C12CCC(C)(C(=O)O1)C2(C)C)[C@@H](OC(=O)C12CCC(C)(C(=O)O1)C2(C)C)C(C)(C)O3 (stereo partly drawn) |  |  | 119
CCc1cc(=O)c2ccc3c(c2o1)[C@@H](OC(=O)C12CCC(C)(C(=O)O1)C2(C)C)[C@@H](OC(=O)C12CCC(C)(C(=O)O1)C2(C)C)[C@H](C)S3 (stereo partly drawn) | 38 | 1840 | 48
Cc1cc(=O)oc2c3c(ccc12)SC(C)(C)[C@@H](OC(=O)[C@@]12CC[C@@](C)(C(=O)O1)C2(C)C)[C@H]3OC(=O)[C@@]12CC[C@@](C)(C(=O)O1)C2(C)C | 8590 | > 30600 | > 3.6

More lines, main results first:

EC50 [1] [nM] | SMILES | CC50 [2] [nM] | selectivity ratio [3]
30 | CCc1cc(=O)c2ccc3c(c2o1)[C@@H](OC(=O)C12CCC(C)(C(=O)O1)C2(C)C)[C@@H](OC(=O)C12CCC(C)(C(=O)O1)C2(C)C)[C@H](C)O3 (stereo partly drawn) | 4550 | 153
128 | Cc1cc(=O)oc2c3c(ccc12)SC(C)(C)[C@H](OC(=O)[C@@]12CC[C@@](C)(C(=O)O1)C2(C)C)[C@@H]3OC(=O)[C@@]12CC[C@@](C)(C(=O)O1)C2(C)C |  | > 238
54 | CCc1cc(=O)c2ccc3c(c2o1)[C@@H](OC(=O)C12CCC(C)(C(=O)O1)C2(C)C)[C@@H](OC(=O)C12CCC(C)(C(=O)O1)C2(C)C)C(C)(C)S3 (stereo partly drawn) | 5400 | 100

— ChEMBL document CHEMBL1833958, “Anti-AIDS agents 87. New bio-isosteric dicamphanoyl-dihydropyranochromone (DCP) and dicamphanoyl-khellactone (DCK) analogues with potent anti-HIV activity” (Bioorg Med Chem Lett, 2011)
